We go through seven compounds from ChEMBL document CHEMBL1781968, “δ-Carbolines and their ring-opened analogs: synthesis and evaluation against fungal and bacterial opportunistic pathogens” (Eur J Med Chem, 2011).

≈ marks a conversion by molar mass, not a printed value.

Type in all cases: functional, organism-based
The test system of test [1] is Staphylococcus aureus. Nature of the test: Antibacterial activity against methicillin-resistant Staphylococcus aureus ATCC 33591 by NCCLS method. The method, boiled down:
(§1)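 Broth microdilution (modified NCCLS). Samples in DMSO serially diluted in 0.9% saline, tested in duplicate, highest final concentration 20 μg/mL. Inoculum matched to 0.5 McFarland standard by absorbance at 630 nm, then diluted in cation-adjusted Mueller–Hinton broth. Growth, solvent and medium controls on each plate. Absorbance at 530 nm read before and after incubation. IC50 taken from percent growth versus concentration plot; MIC is lowest concentration with no detectable growth; MBC is lowest concentration killing the organism.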

For test [2], the system named is Mycobacterium intracellulare. Nature of the test: Antibacterial activity against Mycobacterium intracellular ATCC 23068 by alamar blue method. Summed up:
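Modified Alamar blue method (Franzblau). Samples in DMSO serially diluted in 0.9% saline, in duplicate, final concentrations starting at 20 μg/mL. Inoculum adjusted to 0.5 McFarland, then diluted in Middlebrook 7H9 with OADC enrichment plus 5% Alamar blue. Fluorescence read (ex 544/em 590 nm) before and after incubation. IC50 from percent growth versus concentration. MIC is no detectable growth.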
A general note: Resazurin is reduced to fluorescent resorufin, in cell work by metabolically active cells.

A further test relates to Escherichia coli. Nature of the test: Antibacterial activity against Escherichia coli by NCCLS method. Summed up:
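Modified NCCLS broth microdilution. DMSO-dissolved samples serially diluted in 0.9% saline, tested in duplicate, final concentrations starting at 20 μg/mL. Inoculum set to 0.5 McFarland (absorbance 630 nm) and diluted in cation-adjusted Mueller–Hinton broth. Growth, solvent and medium controls on each plate. Read at 530 nm before and after incubation. IC50 from percent growth versus concentration. MIC is lowest concentration with no detectable growth.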

Test [3] concerns Staphylococcus aureus. Nature of the test: Antibacterial activity against Staphylococcus aureus ATCC 29213 by NCCLS method. The method, boiled down:
as §1

As usually defined, the IC50 is the concentration needed to halve the response being measured. A high value points to a need for much substance. One may read the MBC as the smallest concentration meeting the test's criterion for killing. Low values mean more potent killing, high ones less potent killing. A word on the MIC: it is the smallest concentration in the dilution series that meets the test's criterion for growth inhibition. Consider `COc1ccccc1N(CCCCCC1CCCCC1)c1ccc[n+](C)c1.[I-]`, for which the IC50 in the test with Staphylococcus aureus [1] was 1.2 µg/mL; in test [2], 1.9 µg/mL; in the test with Escherichia coli, 14 µg/mL; in the test on Staphylococcus aureus [3] it was 0.4 µg/mL. Also, the minimal bactericidal concentration (MBC) was 20 µg/mL against Staphylococcus aureus [1], 2.5 µg/mL in test [2], greater than 20 µg/mL in the test on Escherichia coli and 20 µg/mL in the test on Staphylococcus aureus [3]. The MIC against Staphylococcus aureus [1] is 5 µg/mL; in test [2], 2.5 µg/mL; against Escherichia coli, greater than 20 µg/mL; against Staphylococcus aureus [3], 0.6 µg/mL.
Consider `CCc1ccc(N(CCCCCC2CCCCC2)c2ccc[n+](C)c2)cc1.[I-]`, for which the half-inhibitory concentration (IC50) turned out to be 0.7 µg/mL in the test with Staphylococcus aureus [1], 0.6 µg/mL in test [2], 4 µg/mL in the test with Escherichia coli and 0.2 µg/mL in the test on Staphylococcus aureus [3]. The MBC against Staphylococcus aureus [1] worked out at 2.5 µg/mL; in test [2] it was 5 µg/mL; with Escherichia coli, 20 µg/mL; against Staphylococcus aureus [3] it was 5 µg/mL. Further, the MIC with Staphylococcus aureus [1] was found to be 1.3 µg/mL; in test [2] it was 1.3 µg/mL; in the test on Escherichia coli, 20 µg/mL; in the test with Staphylococcus aureus [3] it was 3 µg/mL.
For `Cc1ccccc1N(CCCCCC1CCCCC1)c1ccc[n+](C)c1.[I-]`, the half-maximal inhibitory concentration (IC50) with Staphylococcus aureus [1] is 1 µg/mL; in test [2], 1.6 µg/mL; in the test on Escherichia coli, 9.4 µg/mL; in the test with Staphylococcus aureus [3], 0.3 µg/mL. Also, the MBC was 10 µg/mL in the test with Staphylococcus aureus [1], 2.5 µg/mL in test [2], greater than 20 µg/mL in the test with Escherichia coli and 10 µg/mL against Staphylococcus aureus [3]. Also, the MIC was 2.5 µg/mL with Staphylococcus aureus [1], 2.5 µg/mL in test [2], greater than 20 µg/mL with Escherichia coli and 0.6 µg/mL in the test with Staphylococcus aureus [3].
Consider `Cc1cccc(N(CCCCCC2CCCCC2)c2ccc[n+](C)c2)c1.[I-]`, for which the IC50 in the test on Staphylococcus aureus [1] is 1.2 µg/mL; in test [2], 1.1 µg/mL; in the test with Escherichia coli it was 7.7 µg/mL; in the test with Staphylococcus aureus [3], 0.7 µg/mL. For the same compound, the minimum bactericidal concentration (MBC) in the test with Staphylococcus aureus [1] is 5 µg/mL; in test [2], 5 µg/mL; in the test with Escherichia coli, greater than 20 µg/mL; against Staphylococcus aureus [3] it was 5 µg/mL. The MIC in the test on Staphylococcus aureus [1] was 2.5 µg/mL; in test [2] it was 1.3 µg/mL; against Escherichia coli, greater than 20 µg/mL; in the test on Staphylococcus aureus [3], 1.3 µg/mL.
`C[n+]1cccc(N(CCCCCC2CCCCC2)c2ccccc2C(F)(F)F)c1.[I-]`: the IC50 in the test on Staphylococcus aureus [1] worked out at 0.6 µg/mL; in test [2] it was 1.2 µg/mL; in the test on Escherichia coli it was 9.1 µg/mL; with Staphylococcus aureus [3], 0.3 µg/mL. Besides, the minimal bactericidal concentration (MBC) is 5 µg/mL with Staphylococcus aureus [1], 2.5 µg/mL in test [2], greater than 20 µg/mL in the test on Escherichia coli and 10 µg/mL with Staphylococcus aureus [3]. Moreover, the MIC against Staphylococcus aureus [1] was 1.3 µg/mL; in test [2], 3.5 µg/mL; against Escherichia coli it was greater than 20 µg/mL; against Staphylococcus aureus [3] it was 0.3 µg/mL.
`O=C(O)c1cn(C2CC2)c2cc(N3CCNCC3)c(F)cc2c1=O` [CIPROFLOXACIN]: the minimal bactericidal concentration (MBC) against Staphylococcus aureus [1] was 0.5 µg/mL (≈ 1.51 µM); in test [2], greater than 20 µg/mL; with Escherichia coli it was 0.6 µg/mL (≈ 1.81 µM); in the test on Staphylococcus aureus [3], 0.5 µg/mL (≈ 1.51 µM). The MIC against Staphylococcus aureus [1] came to 0.3 µg/mL (≈ 0.905 µM); in test [2], 0.5 µg/mL (≈ 1.51 µM); with Escherichia coli, 0.3 µg/mL (≈ 0.905 µM); against Staphylococcus aureus [3] it was 0.3 µg/mL (≈ 0.905 µM). 0.005 µg/mL (≈ 0.0151 µM) corresponded to half-maximal inhibition in the test with Escherichia coli (IC50).
`C[n+]1cccc(N(CCCCCC2CCCCC2)c2cccc(C(F)(F)F)c2)c1.[I-]`: in the test on Staphylococcus aureus [1], the IC50 worked out at 1.5 µg/mL, the minimum bactericidal concentration (MBC) amounted to 5 µg/mL and the lowest concentration to inhibit growth (MIC) was 2.5 µg/mL. Moreover, in test [2], inhibition was half-maximal at 2 µg/mL (IC50), the minimum bactericidal concentration (MBC) was 2.5 µg/mL and the MIC was 2.5 µg/mL. Moreover, in the test with Escherichia coli, the half-maximal inhibitory concentration (IC50) was found to be 4.5 µg/mL, the MBC was greater than 20 µg/mL and the minimum inhibitory concentration (MIC) is greater than 20 µg/mL.
